Measured values published in ChEMBL document CHEMBL1148725, “2,2,2-Trichloro-N-({2-[2-(dimethylamino)ethyl]-1,3-dioxo-2,3-dihydro-1H-benzo[de]isoquinolin- 5-yl}carbamoyl)acetamide (UNBS3157), a novel nonhematotoxic naphthalimide derivative with potent antitumor activity” (J Med Chem, 2007).
Calls of active or inactive are those of the source. No cut-off for these calls is given here.

Experiments:
[1] = system: PC-3; test: Induction of senescence in human PC3 cells; format: functional, cell-based
Procedure, shortened: (§1)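 SA-β-galactosidase staining of PC-3 and DU-145 prostate cancer cells after 72 h at 10 µM; adriamycin 20 nM as positive control; expressed as percentage of positively stained cells.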

[2] = system: DU-145; test: Induction of senescence in human DU145 cells; format: functional, cell-based; procedure, shortened: as §1
[3] = system: MCF7; test: Antiproliferative activity against MCF7 cells after 72 hrs by MTT assay; format: functional, cell-based, Homo sapiens; details: Homo sapiens, MCF7, 72 h
Procedure, shortened: (§2)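 Cells cultured with each compound for three days; growth then read by the MTT colorimetric assay and reported as IC50 (µM).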

[4] = system: L1210; test: Antitumor activity in L1210 cells xenografted B6D2F1 mouse at 40 mg/kg, ip relative to control; format: functional; details: route intraperitoneal
Procedure, shortened: (§3)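 Mice grafted with L1210 leukaemia cells on day 0, then dosed i.p. four times weekly on days 1-4 and 8-11. Five mice per group. Outcome is %T/C, the median survival of treated over control. Kruskal-Wallis test followed by Dunn comparisons against control.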

[5] = system: L1210; test: Antitumor activity in L1210 cells xenografted B6D2F1 mouse at 80 mg/kg, ip relative to control; format: functional; details: route intraperitoneal; procedure, shortened: as §3
[6] = Antiproliferative activity against U373MG cells after 72 hrs by MTT assay; format: functional, cell-based, Homo sapiens, U-373MG ATCC; procedure, shortened: as §2
[7] = system: Mus musculus; test: Hematotoxicity in ip dosed B6D2F1 mouse assessed as decrease in platelet count; format: organism-based; details: in vivo
Procedure, shortened: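 Healthy female B6D2F1 mice, 10 per group, dosed i.p. three times weekly for five weeks at two dose levels set relative to MTD. Vehicle DMSO/saline 5:95 v/v. Killed 3 days after the last dose; blood platelet, RBC and WBC counts taken with a Coulter counter.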

[8] = system: L1210; test: Antitumor activity in L1210 cells xenografted B6D2F1 mouse at 120 mg/kg, ip relative to control; format: functional; details: route intraperitoneal; procedure, shortened: as §3
[9] = system: Mus musculus; test: Toxicity in B6D2F1 mouse at 120 mg/kg, ip; format: organism-based; parameters: dose 120 mg/kg, route intraperitoneal; details: in vivo
Procedure, shortened: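 Healthy female B6D2F1 mice, 10 per group, dosed i.p. in DMSO/saline (5:95 v/v) three times weekly for five weeks at two levels set relative to MTD; sacrificed 3 days after final dose; platelet, RBC and WBC counted by Coulter counter.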

[10] = Toxicity in ip dosed B6D2F1 mouse; format: organism-based; details: in vivo
Procedure, shortened: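 Acute MTD was set by a single i.p. dose to groups of three healthy female B6D2F1 mice, at 2.5, 5, 10, 20, 40, 80 and 160 mg/kg. The MTD is the dose just below the lowest dose that killed at least one mouse.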

[11] = Antiproliferative activity against Hs683 cells after 72 hrs by MTT assay; format: functional, cell-based, Homo sapiens, Hs 683; procedure, shortened: as §2
[12] = system: LoVo; test: Antiproliferative activity against LoVo cells after 72 hrs by MTT assay; format: functional, cell-based, Homo sapiens; procedure, shortened: as §2
[13] = system: L1210; test: Antitumor activity in L1210 cells xenografted B6D2F1 mouse at 20 mg/kg, ip relative to control; format: functional; details: route intraperitoneal; procedure, shortened: as §3
[14] = system: A549; test: Antiproliferative activity against A549 cells after 72 hrs by MTT assay; format: functional, cell-based, Homo sapiens; procedure, shortened: as §2
[15] = system: HCT-15; test: Antiproliferative activity against HCT15 cells after 72 hrs by MTT assay; format: functional, cell-based, Homo sapiens; procedure, shortened: as §2
[16] = system: L1210; test: Antitumor activity in L1210 cells xenografted B6D2F1 mouse at 10 mg/kg, ip relative to control; format: functional; details: route intraperitoneal; procedure, shortened: as §3
[17] = system: Mus musculus; test: Hematotoxicity in B6D2F1 mouse assessed as RBC count at 5 mg/kg, po; format: organism-based; parameters: dose 5 mg/kg, route oral; details: in vivo
[18] = system: Mus musculus; test: Hematotoxicity in B6D2F1 mouse assessed as platelet count at 10 mg/kg, po; format: organism-based; parameters: dose 10 mg/kg, route oral; details: in vivo
[19] = system: Mus musculus; test: Hematotoxicity in B6D2F1 mouse assessed as WBC count at 10 mg/kg, po; format: organism-based; parameters: dose 10 mg/kg, route oral; details: in vivo
[20] = system: L1210; test: Antitumor activity in L1210 cells xenografted B6D2F1 mouse at 5 mg/kg, ip relative to control; format: functional; details: route intraperitoneal; procedure, shortened: as §3
[21] = system: Mus musculus; test: Hematotoxicity in B6D2F1 mouse assessed as WBC count at 5 mg/kg, iv; format: organism-based; parameters: dose 5 mg/kg, route intravenous; details: in vivo
[22] = system: Mus musculus; test: Hematotoxicity in B6D2F1 mouse assessed as platelet count at 5 mg/kg, po; format: organism-based; parameters: dose 5 mg/kg, route oral; details: in vivo
[23] = system: Mus musculus; test: Hematotoxicity in B6D2F1 mouse assessed as platelet count at 5 mg/kg, iv; format: organism-based; parameters: dose 5 mg/kg, route intravenous; details: in vivo
[24] = Antitumor activity against mouse MXT-HI cells xenografted in B6D2F1 mouse at 20 mg/kg, ip relative to control; format: functional; details: route intraperitoneal
Procedure, shortened: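 MXT-HI mammary adenocarcinoma grafted s.c. onto female B6D2F1 mice. Dosing i.p., five injections weekly for three weeks from day 14 post-graft. Nine mice per group. Tumour surface area measured, and survival expressed as %T/C, the ratio of treated to control median survival time.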

[25] = system: Mus musculus; test: Hematotoxicity in B6D2F1 mouse assessed as WBC count at 10 mg/kg, iv; format: organism-based; parameters: dose 10 mg/kg, route intravenous; details: in vivo
[26] = system: Mus musculus; test: Hematotoxicity in B6D2F1 mouse assessed as WBC count at 5 mg/kg, po; format: organism-based; parameters: dose 5 mg/kg, route oral; details: in vivo
[27] = system: Mus musculus; test: Hematotoxicity in B6D2F1 mouse assessed as RBC count at 5 mg/kg, iv; format: organism-based; parameters: dose 5 mg/kg, route intravenous; details: in vivo
[28] = system: Mus musculus; test: Hematotoxicity in B6D2F1 mouse assessed as RBC count at 10 mg/kg, iv; format: organism-based; parameters: dose 10 mg/kg; details: in vivo
[29] = system: Mus musculus; test: Hematotoxicity in B6D2F1 mouse assessed as RBC count at 10 mg/kg, po; format: organism-based; parameters: dose 10 mg/kg, route oral; details: in vivo
[30] = system: Mus musculus; test: Hematotoxicity in B6D2F1 mouse assessed as WBC count at 20 mg/kg, po; format: organism-based; parameters: dose 20 mg/kg, route oral; details: in vivo
[31] = system: Mus musculus; test: Toxicity in B6D2F1 mouse at 40 mg/kg, ip; format: organism-based; parameters: dose 40 mg/kg, route intraperitoneal; details: in vivo
[32] = system: L1210; test: Antitumor activity in L1210 cells xenografted B6D2F1 mouse at 2.5 mg/kg, ip relative to control; format: functional; details: route intraperitoneal; procedure, shortened: as §3
[33] = system: Mus musculus; test: Hematotoxicity in B6D2F1 mouse assessed as RBC count at 20 mg/kg, po; format: organism-based; parameters: dose 20 mg/kg, route oral; details: in vivo
[34] = system: Mus musculus; test: Hematotoxicity in B6D2F1 mouse assessed as platelet count at 20 mg/kg, po; format: organism-based; parameters: dose 20 mg/kg, route oral; details: in vivo
[35] = system: Mus musculus; test: Hematotoxicity in B6D2F1 mouse assessed as platelet count at 10 mg/kg, iv; format: organism-based; parameters: dose 10 mg/kg, route intravenous; details: in vivo

For `COc1cccc2c1C(=O)c1c(O)c3c(c(O)c1C2=O)C[C@@](O)(C(=O)CO)C[C@@H]3O[C@H]1C[C@H](N)[C@H](O)[C@H](C)O1`, the Activity [1] was “inactive” and the Activity [2] was “Active”.
For `CN(C)CCN1C(=O)c2cccc3cc(/N=C\c4cc5c(cc4[N+](=O)[O-])OCO5)cc(c23)C1=O`, the IC50 [3] was > 10 µM, the Activity [4] was 278% and the Activity [5] was >300%. The IC50 ([6]; Homo sapiens, U373 MG, 72 h) was 5 µM, the Activity [7] was “Toxic” and the Activity [8] was 40%. The Activity [9] was “Toxic”, the MTD [10] was > 160 mg/kg and the IC50 ([11]; Homo sapiens, Hs 683, 72 h) was > 10 µM. The IC50 ([12]; Homo sapiens, LoVo, 72 h) was > 10 µM, the Activity [13] was 195% and the IC50 ([14]; Homo sapiens, A549, 72 h) was > 10 µM. For the same compound, the IC50 ([15]; Homo sapiens, HCT-15, 72 h) was > 10 µM and the Activity [16] was 215%.
With `CN(C)CCN1C(=O)c2cccc3cc(N)cc(c23)C1=O` [AMONAFIDE] the Activity [17] was 9.82 10^6 /uL, the Activity [18] was 916 10^3 /uL and the Activity [19] was 3.06 10^3 /uL. It also gave an IC50 [3] of 5.8 µM, an Activity [20] of 140% and an Activity [4] of 49%. The Activity [21] was 3.33 10^3 /uL, the Activity [22] was 892 10^3 /uL and the IC50 ([6]; u-373mg atcc) was 3.5 µM. The Activity [23] was 461 10^3 /uL, the Activity [24] was 143% and the Activity [25] was 3.07 10^3 /uL. For the same compound, the MTD [10] was 40 mg/kg, the Activity [26] was 3.26 10^3 /uL and the Activity [27] was 8.59 10^6 /uL. For the same compound, the Activity [28] was 9.54 10^6 /uL, the Activity [29] was 10.05 10^6 /uL and the Activity [30] was 2.93 10^3 /uL. For the same compound, the Activity [31] was “Toxic”, the Activity [32] was 109% and the Activity [33] was 9.54 10^6 /uL. The Activity [34] was 806 10^3 /uL, the IC50 ([11]; hs 683) was 3.9 µM and the Activity [35] was 390 10^3 /uL. It also gave an IC50 ([12]; lovo) of 2.7 µM, an Activity [13] of 121% and an IC50 ([14]; a549) of 3.8 µM. The IC50 ([15]; hct-15) was 5.2 µM and the Activity [16] was 122%.
